From ChEMBL document CHEMBL1145425, “Antitumor agents 259. Design, syntheses, and structure-activity relationship study of desmosdumotin C analogs” (2007)
≈ marks a conversion by molar mass, not a printed value.

Tests used:
[1] = tested on: A549; test: Cytotoxicity against human A549 cells; type: functional; details: read-out: ED50 (the source's name)
Procedure, shortened: (§1)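 Sulforhodamine B growth assay. Lines kept in RPMI-1640 with 25 mM HEPES, 0.25% sodium bicarbonate, 10% FBS and kanamycin. Trypsinized cells seeded at 1500–7500 per well, with compound added from DMSO-diluted stock. After 3 days, attached cells fixed with cold 50% TCA, stained with 0.4% SRB, dye solubilized, absorbance read at 562 nm. ED50 is 50% growth reduction, averaged over at least three independent determinations.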

[2] = tested on: 1A9; test: Cytotoxicity against human 1A9 cells; type: functional; details: read-out: ED50 (the source's name); procedure, shortened: as §1
[3] = tested on: A-431; test: Cytotoxicity against human A431 cells; type: functional; details: read-out: ED50 (the source's name); procedure, shortened: as §1
[4] = tested on: KB; test: Cytotoxicity against human KB cells; type: functional; details: read-out: ED50 (the source's name); procedure, shortened: as §1
[5] = tested on: HCT-8; test: Cytotoxicity against human HCT8 cells; type: functional; details: read-out: ED50 (the source's name); procedure, shortened: as §1
[6] = tested on: KB; test: Cytotoxicity against human vincristine-resistant KB cells; type: functional; details: read-out: ED50 (the source's name); procedure, shortened: as §1
[7] = tested on: PC-3; test: Cytotoxicity against human PC3 cells; type: functional; details: read-out: ED50 (the source's name); procedure, shortened: as §1
[8] = Selectivity ratio of ED50 for KB cells to ED50 for KB-VIN cells; type: functional, Homo sapiens
[9] = tested on: HUVEC; test: Antiangiogenesis activity against HUVEC; type: functional; details: Homo sapiens, read-out: ED50 (the source's name)
Procedure, shortened: (§2)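 HUVEC seeded at 1.5×10^3 per well in EGM-2; after 24 h (day zero) compound added in EGM-2 at 2× the desired concentration. Day-zero plate stained with crystal violet. Remaining plates kept 72 h at 37 °C, then stained with 0.5% crystal violet in 20% MeOH. Dye eluted with 1:1 EtOH:0.1 M sodium citrate and read at 540 nm. Run per the NCI Angiogenesis Resource Center protocol.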

[10] = tested on: HUVEC; test: Cytotoxicity against HUVEC; type: functional; details: Homo sapiens, read-out: ED50 (the source's name); procedure, shortened: as §2

Row | SMILES | EC50 [1] [µg/mL] | EC50 [2] [µg/mL] | EC50 [3] [µg/mL] | EC50 [4] [µg/mL] | EC50 [5] [µg/mL] | EC50 [6] [µg/mL] | EC50 [7] [µg/mL] | Ratio ED50 [8] | EC50 [9] [µg/mL] | EC50 [10] [µg/mL]
1 | CCCC1=C(OC)C(CCC)(CCC)C(=O)/C(=C(O)\C=C\c2ccccc2)C1=O | 1.4 (≈ 3.53 µM) | 1.5 (≈ 3.78 µM) | 1.9 (≈ 4.79 µM) | 0.6 (≈ 1.51 µM) | 1.4 (≈ 3.53 µM) | 0.8 (≈ 2.02 µM) | 3.3 (≈ 8.32 µM) |  |  | 
2 | CCC1=C(OC)C(C)(C)C(=O)C(C(=O)/C=C/c2ccccc2)=C1O | 5.5 (≈ 16.9 µM) | 3.8 (≈ 11.6 µM) | 13.8 (≈ 42.3 µM) | 4.3 (≈ 13.2 µM) | 9.4 (≈ 28.8 µM) | 0.3 (≈ 0.919 µM) | 18.9 (≈ 57.9 µM) | 14.3 |  | 
3 | COC1=C(C)C(=O)/C(=C(O)/C=C/c2ccc(Br)cc2)C(=O)C1(C)C | 1.4 (≈ 3.58 µM) | 1.1 (≈ 2.81 µM) | 9 (≈ 23 µM) | 1.7 (≈ 4.34 µM) | 7.4 (≈ 18.9 µM) | 1.9 (≈ 4.86 µM) | 17.7 (≈ 45.2 µM) |  | < 4 | 3.6 (≈ 9.2 µM)
4 | CCCC1=C(OC)C(CCC)(CCC)C(=O)/C(=C(O)\C=C\c2ccc(Br)cc2)C1=O | 1 (≈ 2.1 µM) | 0.9 (≈ 1.89 µM) | 1.2 (≈ 2.52 µM) | 0.9 (≈ 1.89 µM) | 1.3 (≈ 2.73 µM) | 0.9 (≈ 1.89 µM) | 2.3 (≈ 4.84 µM) |  |  | 
5 | CCC1=C(OC)C(CC)(CC)C(=O)C(C(=O)/C=C/c2ccc(C)cc2)=C1O | 4.6 (≈ 12.5 µM) | 4.3 (≈ 11.7 µM) | 10.3 (≈ 28 µM) | 3 (≈ 8.14 µM) | 9.4 (≈ 25.5 µM) | 1 (≈ 2.71 µM) | 15 (≈ 40.7 µM) |  |  | 
6 | C=Cc1ccccc1/C=C/C(O)=C1/C(=O)C(C)=C(OC)C(C)(C)C1=O | 2.2 (≈ 6.5 µM) |  | 2.6 (≈ 7.68 µM) | 1.9 (≈ 5.61 µM) | 2.1 (≈ 6.21 µM) | 1.1 (≈ 3.25 µM) | 4.6 (≈ 13.6 µM) |  | 1.1 (≈ 3.25 µM) | 1.1 (≈ 3.25 µM)
7 | COC1=C(C)C(=O)/C(=C(O)/C=C/c2c(C)cccc2C)C(=O)C1(C)C | 8.3 (≈ 24.4 µM) |  | 10.1 (≈ 29.7 µM) | 7.1 (≈ 20.9 µM) | 7.8 (≈ 22.9 µM) | 2.1 (≈ 6.17 µM) | 17.1 (≈ 50.2 µM) |  | < 4 | 3 (≈ 8.81 µM)
8 | COC1=C(C)C(=O)/C(=C(O)/C=C/c2cc(C)cc(C)c2)C(=O)C1(C)C | 4.3 (≈ 12.6 µM) |  | 4 (≈ 11.8 µM) | 3.1 (≈ 9.11 µM) | 2.9 (≈ 8.52 µM) | 1.6 (≈ 4.7 µM) | 8.8 (≈ 25.9 µM) |  | < 4 | 2.5 (≈ 7.34 µM)
9 | COC1=C(C)C(=O)/C(=C(O)/C=C/c2ccccc2OC)C(=O)C1(C)C | 2.4 (≈ 7.01 µM) | 2.5 (≈ 7.3 µM) | 6.6 (≈ 19.3 µM) | 3.3 (≈ 9.64 µM) | 4.1 (≈ 12 µM) | 2.8 (≈ 8.18 µM) | 15.6 (≈ 45.6 µM) |  | < 4 | 1.7 (≈ 4.97 µM)
10 | COC1=C(C)C(=O)/C(=C(O)/C=C/c2ccc(C)cc2)C(=O)C1(C)C | 4.3 (≈ 13.2 µM) |  | 5.1 (≈ 15.6 µM) | 3.9 (≈ 11.9 µM) | 4.1 (≈ 12.6 µM) | 1.9 (≈ 5.82 µM) | 8.2 (≈ 25.1 µM) |  | < 4 | 2.4 (≈ 7.35 µM)
11 | COC1=C(C)C(=O)/C(=C(O)/C=C/c2ccc(O)cc2)C(=O)C1(C)C | 3.1 (≈ 9.44 µM) | 2.9 (≈ 8.83 µM) | 14.9 (≈ 45.4 µM) | 3.8 (≈ 11.6 µM) | 14.8 (≈ 45.1 µM) | 3.8 (≈ 11.6 µM) | > 20 |  | < 4 | 4 (≈ 12.2 µM)
12 | CC1(C)C(=O)C(C(=O)/C=C/c2ccccc2)=C(O)C(C)(C)C1=O | > 5 | 4.6 (≈ 14.7 µM) | 10.5 (≈ 33.6 µM) | 7.3 (≈ 23.4 µM) | 5 (≈ 16 µM) | 3.8 (≈ 12.2 µM) | 11.1 (≈ 35.5 µM) |  | < 4 | 2 (≈ 6.4 µM)
13 | COC1=C(C)C(=O)/C(=C(O)/C=C/c2c(C)cc(C)cc2C)C(=O)C1(C)C | 8 (≈ 22.6 µM) | 6.2 (≈ 17.5 µM) | 20 (≈ 56.4 µM) | > 20 | 8.4 (≈ 23.7 µM) | 1.84 (≈ 5.19 µM) | > 20 | >5 |  | 
14 | COC1=C(C)C(=O)/C(=C(O)/C=C/c2cccc3ccccc23)C(=O)C1(C)C | 3.6 (≈ 9.93 µM) |  | 4.1 (≈ 11.3 µM) | 2.8 (≈ 7.73 µM) | 2.3 (≈ 6.35 µM) | 1.3 (≈ 3.59 µM) | 9 (≈ 24.8 µM) |  | < 4 | 1.8 (≈ 4.97 µM)
15 | COC1=C(C)C(=O)/C(=C(O)/C=C/c2cccc(OC)c2)C(=O)C1(C)C | 2.8 (≈ 8.18 µM) | 2.9 (≈ 8.47 µM) | 4.5 (≈ 13.1 µM) | 3.3 (≈ 9.64 µM) | 2.9 (≈ 8.47 µM) | 2.4 (≈ 7.01 µM) | 14.3 (≈ 41.8 µM) |  | < 4 | 1.6 (≈ 4.67 µM)
16 | COC1=C(C)C(=O)/C(=C(O)/C=C/c2ccco2)C(=O)C1(C)C | 10 (≈ 33.1 µM) | 7.9 (≈ 26.1 µM) | 14.7 (≈ 48.6 µM) | 9.9 (≈ 32.7 µM) | 17.5 (≈ 57.9 µM) | 8.8 (≈ 29.1 µM) | 20.6 (≈ 68.1 µM) |  | < 4 | 2.4 (≈ 7.94 µM)
17 | COC1=CC(O)=C(C(=O)/C=C/c2ccccc2)C(=O)C1(C)C | > 5 | 3.6 (≈ 12.1 µM) | 7 (≈ 23.5 µM) | 4.1 (≈ 13.7 µM) | 3.3 (≈ 11.1 µM) | 2.9 (≈ 9.72 µM) | 14.2 (≈ 47.6 µM) |  |  | > 20
18 | COC1=C(C)C(=O)/C(=C(O)/C=C/c2nccs2)C(=O)C1(C)C | 3.5 (≈ 11 µM) | 3.5 (≈ 11 µM) | 6 (≈ 18.8 µM) | 4.3 (≈ 13.5 µM) | 5.1 (≈ 16 µM) | 3 (≈ 9.39 µM) | 10.8 (≈ 33.8 µM) |  | < 4 | 1.6 (≈ 5.01 µM)
19 | CCc1ccc(/C=C/C(O)=C2/C(=O)C(C)=C(OC)C(C)(C)C2=O)cc1 | 6.1 (≈ 17.9 µM) | 5.3 (≈ 15.6 µM) | 12 (≈ 35.3 µM) | 6.9 (≈ 20.3 µM) | 10.5 (≈ 30.8 µM) | 1.9 (≈ 5.58 µM) | 15.1 (≈ 44.4 µM) |  |  | 
20 | CCC1=C(OC)C(CC)(CC)C(=O)C(C(=O)/C=C/c2ccc(CC)cc2)=C1O | 3.8 (≈ 9.93 µM) | 3.8 (≈ 9.93 µM) | 9.8 (≈ 25.6 µM) | 3.6 (≈ 9.41 µM) | 8.5 (≈ 22.2 µM) | 2.6 (≈ 6.8 µM) | 15 (≈ 39.2 µM) |  |  | 
21 | COC1=C(C)C(O)=C(C(=O)/C=C/c2ccccc2)C(=O)C1(C)C [DESMOSDUMOTIN C] | 3.5 (≈ 11.2 µM) | 3.5 (≈ 11.2 µM) | 5.1 (≈ 16.3 µM) | 4 (≈ 12.8 µM) | 3.7 (≈ 11.8 µM) | 3 (≈ 9.6 µM) | 11.1 (≈ 35.5 µM) |  | < 4 | 2.1 (≈ 6.72 µM)
22 | CCC1=C(OC)C(CC)(CC)C(=O)C(C(=O)/C=C/c2ccccc2)=C1O | 3.4 (≈ 9.59 µM) | 2.1 (≈ 5.92 µM) | 5.4 (≈ 15.2 µM) | 2.8 (≈ 7.9 µM) | 2.8 (≈ 7.9 µM) | 1.2 (≈ 3.39 µM) | 7.7 (≈ 21.7 µM) |  |  | 
23 | COC1=C(C)C(=O)/C(=C(O)/C=C/c2ccc(F)cc2)C(=O)C1(C)C | 3.3 (≈ 9.99 µM) |  | 4.1 (≈ 12.4 µM) | 3.7 (≈ 11.2 µM) | 3.6 (≈ 10.9 µM) | 2.7 (≈ 8.17 µM) | 7.2 (≈ 21.8 µM) |  | < 4 | 2 (≈ 6.05 µM)
24 | CC1=C(O)C(C)(C)C(=O)C(C(=O)/C=C/c2ccccc2)=C1O | 9 (≈ 30.2 µM) | 8 (≈ 26.8 µM) | 14 (≈ 46.9 µM) | 10.5 (≈ 35.2 µM) | 15.8 (≈ 53 µM) | 6.5 (≈ 21.8 µM) | 17.8 (≈ 59.7 µM) |  | < 4 | 2.1 (≈ 7.04 µM)
25 | COC1=C(C)C(=O)/C(=C(O)/C=C/c2ccc(OC)cc2)C(=O)C1(C)C | 3 (≈ 8.76 µM) | 2.8 (≈ 8.18 µM) | 9.2 (≈ 26.9 µM) | 3.6 (≈ 10.5 µM) | 5.6 (≈ 16.4 µM) | 2.9 (≈ 8.47 µM) | 18.2 (≈ 53.2 µM) |  | < 4 | 2.5 (≈ 7.3 µM)
26 | COC1=C(C)C(=O)/C(=C(O)/C=C/c2cccs2)C(=O)C1(C)C | 4.5 (≈ 14.1 µM) | 4 (≈ 12.6 µM) | 10.8 (≈ 33.9 µM) | 5.5 (≈ 17.3 µM) | 8.6 (≈ 27 µM) | 3.4 (≈ 10.7 µM) | 18.2 (≈ 57.2 µM) |  | < 4 | 2.5 (≈ 7.85 µM)
